The values that follow come from ChEMBL document CHEMBL2321791, “A new cytotoxic quinolone alkaloid and a pentacyclic steroidal glycoside from the stem bark of Crataeva nurvala: study of anti-proliferative and apoptosis inducing property” (Eur J Med Chem, 2013).

Structures are written as SMILES. Calls of active or inactive are those of the source. The rule behind the calls is not given here.

Data set [1] has as its system PC-3. Nature of the data set: Cytotoxicity against human PC3 cells. The format is functional, cell-based. The essentials:
(§1)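 MTT viability assay. Cells were plated at 3 × 10³ cells/well and treated in triplicate with a range of concentrations, with final DMSO at 0.2%. After 48 h incubation, MTT (0.5 mg/mL) was added for a further 4 h at 37 °C. Formazan was read by optical density at 570 nm and percentage viability calculated.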

For data set [2], the system named is MCF7. Nature of the data set: Cytotoxicity against human MCF7 cells. The format is functional, cell-based. The gist of the method:
as §1

In data set [3] the test system is HeLa. The experiment in a line: Cytotoxicity against human HeLa cells. The data set is classed as functional, cell-based. The essentials: as §1
Data set [4] relates to HeLa. Nature of the data set: Cell cycle arrest in human HeLa cells assessed as cells at G0 phase at 1 uM measured after 24 hrs by propidium iodide/FACS analysis (reference value: 68.6%). The data set is classed as functional.
Data set [5] relates to HeLa. Nature of the data set: Cell cycle arrest in human HeLa cells assessed as cells at G1 phase at 1 uM measured after 24 hrs by propidium iodide/FACS analysis (reference value: 14.7%). The format is functional.
Data set [6] deals with PC-3. Nature of the data set: Cytotoxicity against human PC3 cells at 50 uM measured after 48 hrs by MTT assay. The conditions noted are these: pc-3, 48 h. The format is cell-based. The essentials:
as §1

The test system of data set [7] is HeLa. The experiment in a line: Cytotoxicity against human HeLa cells at 50 uM measured after 48 hrs by MTT assay. The data set is classed as cell-based. The gist of the method: as §1
The test system of data set [8] is HeLa. The experiment in a line: Cell cycle arrest in human HeLa cells assessed as cells at G0 phase at 50 uM measured after 24 hrs by propidium iodide/FACS analysis (reference value: 68.6%). The data set is classed as functional.
In data set [9] the test system is HeLa. Nature of the data set: Cell cycle arrest in human HeLa cells assessed as cells at G1 phase at 50 uM measured after 24 hrs by propidium iodide/FACS analysis (reference value: 14.7%). The format is functional.
Data set [10] relates to MCF7. Nature of the data set: Inhibition of cell migration in human MCF7 cells at 80 uM for 24 hrs by wound healing assay. The format is functional, cell-based. The gist of the method: (§2)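 Wound-healing (scratch) assay. Cells were seeded at 5.5 × 10⁵ cells/well in 6-well plates and grown overnight to a confluent monolayer. After 24 h serum starvation, the monolayer was scratched with a pipette tip, washed with serum-free medium and photographed at 0 h. Cells were then treated for 24 h in 1% serum medium with compound or DMSO vehicle. Scratched area was quantified in three random fields per treatment across three independent experiments.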

In data set [11] the test system is MCF7. Nature of the data set: Inhibition of cell migration in human MCF7 cells at 50 uM for 24 hrs by wound healing assay. The data set is classed as functional, cell-based. The essentials:
as §2

The subject of data set [12] is PC-3. The experiment in a line: Inhibition of cell migration in human PC3 cells at 50 uM for 24 hrs by wound healing assay. The format is functional, cell-based. The gist of the method:
as §2

Data set [13] has as its system PC-3. Nature of the data set: Inhibition of cell migration in human PC3 cells at 80 uM for 24 hrs by wound healing assay. The data set is classed as functional, cell-based. The essentials: as §2
Data set [14] has as its system HeLa. Nature of the data set: Inhibition of cell migration in human HeLa cells at 80 uM for 24 hrs by wound healing assay. The data set is classed as functional, cell-based. The essentials: as §2
The subject of data set [15] is PC-3. Nature of the data set: Inhibition of colony formation in human PC3 cells at sub-lethal dose measured after 5 days by colony formation assay. The format is functional, cell-based. The gist of the method: (§3)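 Clonogenic assay. Cells were seeded at 1 × 10³ cells/well in 6-well plates, and the medium was replaced after 24 h. Cells were then exposed to various concentrations of compound, alongside DMSO vehicle, for 5 days at 37 °C in 5% CO₂. Colonies were fixed with 4% paraformaldehyde, stained with 0.5% crystal violet, then counted and averaged over randomly chosen fields (n = 3).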

Data set [16] concerns HeLa. Nature of the data set: Inhibition of cell migration in human HeLa cells at 50 uM for 24 hrs by wound healing assay. The data set is classed as functional, cell-based. The gist of the method: as §2
Data set [17] deals with HeLa. The experiment in a line: Inhibition of colony formation in human HeLa cells at sub-lethal dose measured after 5 days by colony formation assay. The data set is classed as functional, cell-based. The gist of the method: as §3
Data set [18] deals with HeLa. The experiment in a line: Inhibition of colony formation in human HeLa cells measured after 5 days by colony formation assay. The data set is classed as functional, cell-based. The essentials: as §3

In the case of `COc1cc(OC)c2c(=O)c(-c3ccccc3)cn(C)c2c1`, the outcome in the data set on PC-3 [1], in the data set with MCF7 [2] and with HeLa [3] was inactive.
As to `COc1cc(OC)c2c(O)c(-c3ccccc3)cnc2c1`, the result in the data set with PC-3 [1], in the data set with MCF7 [2] and in the data set on HeLa [3] was inactive.
In the case of `CC[C@@]1(O)C(=O)OCc2c1cc1n(c2=O)Cc2cc3ccccc3nc2-1` [CAMPTOTHECIN], the Activity in the data set on HeLa [4] amounted to 68.6%; in the data set with HeLa [5] it was 17.7%.
As for `CCn1cc(-c2ccccc2)c(=O)c2c(OC)cc(OC)cc21` [CRATAEMINE], the Activity entry with PC-3 [6] was “Non-toxic”; with HeLa [7], “Non-toxic”; in the data set on HeLa [8], 76.8%; with HeLa [9] it was 17.2%; with HeLa [18] it was “Dose-dependent effect”. The result with MCF7 [10] and with MCF7 [11] was inactive. Moreover, the result with PC-3 [12], in the data set on PC-3 [13], in the data set on HeLa [14], in the data set with PC-3 [15], in the data set with HeLa [16] and with HeLa [17] was Active.
Take `CC(C)[C@@H]1CC[C@@H](C)[C@H]2[C@@H]1C[C@H]1[C@@H]3CC=C4C[C@@H](O[C@@H]5O[C@H](CO)[C@@H](O)[C@H](O)[C@H]5O)CC[C@]4(C)[C@H]3CC[C@]21C` [CRATAENOSIDE]: the Activity entry in the data set on PC-3 [6] was “Non-toxic”; in the data set on HeLa [7] it was “Non-toxic”; in the data set on HeLa [8], 63.5%; with HeLa [9] it was 22.5%; in the data set with HeLa [18], “Dose-dependent effect”. For the same compound, the result in the data set with MCF7 [10] and with MCF7 [11] was inactive. The result in the data set on PC-3 [12], with PC-3 [13], in the data set on HeLa [14], in the data set on PC-3 [15], in the data set on HeLa [16] and in the data set with HeLa [17] was Active.
